Results as given in ChEMBL document CHEMBL4152188, “Design, synthesis and biological evaluation of C(4) substituted monobactams as antibacterial agents against multidrug-resistant Gram-negative bacteria” (Eur J Med Chem, 2018).
In brackets after ≈: the same amount, converted by molar mass.

Experiments:
Format in all cases: functional
Klebsiella pneumoniae [1] = assay: Antibacterial activity against KPC-2 producing Klebsiella pneumoniae isolate 209735 after 18 hrs in presence of BPL by CLSI broth microdilution method; details: isolate 209735, 18 h
How it was run: (§1)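 CLSI broth microdilution against clinical isolates (ESBL E. coli, KPC-2 MDR K. pneumoniae, IMP-4 MDR P. aeruginosa; five per species). Iron limitation: Mueller-Hinton broth supplemented with 16 mg/liter 2,2'-bipyridyl to complex iron and induce iron uptake systems. Read-out: MIC.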

Pseudomonas aeruginosa [2] = assay: Antibacterial activity against IMP-4 producing Pseudomonas aeruginosa isolate 208247 after 18 hrs in presence of BPL by CLSI broth microdilution method; details: isolate 208247, 18 h; how it was run: as §1
Klebsiella pneumoniae [3] = assay: Antibacterial activity against KPC-2 producing Klebsiella pneumoniae isolate 212232 after 18 hrs in presence of BPL by CLSI broth microdilution method; details: isolate 212232, 18 h; how it was run: as §1
Pseudomonas aeruginosa [4] = assay: Antibacterial activity against IMP-4 producing Pseudomonas aeruginosa isolate 209321 after 18 hrs in presence of BPL by CLSI broth microdilution method; details: isolate 209321, 18 h; how it was run: as §1
Klebsiella pneumoniae [5] = assay: Antibacterial activity against KPC-2 producing Klebsiella pneumoniae isolate 212232 after 18 hrs by CLSI broth microdilution method; details: isolate 212232, 18 h
Escherichia coli [6] = assay: Antibacterial activity against extended-spectrum beta-lactamase producing Escherichia coli isolate 212648 after 18 hrs in presence of BPL by CLSI broth microdilution method; details: isolate 212648, 18 h; how it was run: as §1
Escherichia coli [7] = assay: Antibacterial activity against extended-spectrum beta-lactamase producing Escherichia coli isolate 208687 after 18 hrs by CLSI broth microdilution method; details: isolate 208687, 18 h
Pseudomonas aeruginosa [8] = assay: Antibacterial activity against IMP-4 producing Pseudomonas aeruginosa isolate 208247 after 18 hrs by CLSI broth microdilution method; details: isolate 208247, 18 h
Klebsiella pneumoniae [9] = assay: Antibacterial activity against KPC-2 producing Klebsiella pneumoniae isolate 212423 after 18 hrs by CLSI broth microdilution method; details: isolate 212423, 18 h
Escherichia coli [10] = assay: Antibacterial activity against extended-spectrum beta-lactamase producing Escherichia coli isolate 209285 after 18 hrs in presence of BPL by CLSI broth microdilution method; details: isolate 209285, 18 h; how it was run: as §1
Pseudomonas aeruginosa [11] = assay: Antibacterial activity against IMP-4 producing Pseudomonas aeruginosa isolate 212886 after 18 hrs by CLSI broth microdilution method; details: isolate 212886, 18 h
Klebsiella pneumoniae [12] = assay: Antibacterial activity against KPC-2 producing Klebsiella pneumoniae isolate 212423 after 18 hrs in presence of BPL by CLSI broth microdilution method; details: isolate 212423, 18 h; how it was run: as §1
Escherichia coli [13] = assay: Antibacterial activity against extended-spectrum beta-lactamase producing Escherichia coli isolate 209285 after 18 hrs by CLSI broth microdilution method; details: isolate 209285, 18 h
Pseudomonas aeruginosa [14] = assay: Antibacterial activity against IMP-4 producing Pseudomonas aeruginosa isolate 207272 after 18 hrs in presence of BPL by CLSI broth microdilution method; details: isolate 207272, 18 h; how it was run: as §1
Pseudomonas aeruginosa [15] = assay: Selectivity index, ratio of MIC for against IMP-4 producing Pseudomonas aeruginosa isolate 209321 to MIC for against IMP-4 producing Pseudomonas aeruginosa isolate 209321 in presence of BPL
Klebsiella pneumoniae [16] = assay: Antibacterial activity against KPC-2 producing Klebsiella pneumoniae isolate 212229 after 18 hrs by CLSI broth microdilution method; details: isolate 212229, 18 h
Pseudomonas aeruginosa [17] = assay: Selectivity index, ratio of MIC for against IMP-4 producing Pseudomonas aeruginosa isolate 209471 to MIC for against IMP-4 producing Pseudomonas aeruginosa isolate 209471 in presence of BPL
Escherichia coli [18] = assay: Antibacterial activity against Escherichia coli isolate 210737 after 18 hrs by CLSI broth microdilution method; details: isolate 210737, 18 h
Pseudomonas aeruginosa [19] = assay: Selectivity index, ratio of MIC for against IMP-4 producing Pseudomonas aeruginosa isolate 207272 to MIC for against IMP-4 producing Pseudomonas aeruginosa isolate 207272 in presence of BPL
Escherichia coli [20] = assay: Selectivity index, ratio of MIC for against extended-spectrum beta-lactamase producing Escherichia coli isolate 208687 to MIC for extended-spectrum beta-lactamase producing Escherichia coli isolate 208687 in presence of BPL
Klebsiella pneumoniae [21] = assay: Antibacterial activity against KPC-2 producing Klebsiella pneumoniae isolate 209632 after 18 hrs in presence of BPL by CLSI broth microdilution method; details: isolate 209632, 18 h; how it was run: as §1
Pseudomonas aeruginosa [22] = assay: Antibacterial activity against IMP-4 producing Pseudomonas aeruginosa isolate 212886 after 18 hrs in presence of BPL by CLSI broth microdilution method; details: isolate 212886, 18 h; how it was run: as §1
Escherichia coli [23] = assay: Antibacterial activity against extended-spectrum beta-lactamase producing Escherichia coli isolate 212648 after 18 hrs by CLSI broth microdilution method; details: isolate 212648, 18 h
Klebsiella pneumoniae [24] = assay: Selectivity index, ratio of MIC for against KPC-2 producing Klebsiella pneumoniae isolate 209632 to MIC for against KPC-2 producing Klebsiella pneumoniae isolate 209632 in presence of BPL
Klebsiella pneumoniae [25] = assay: Selectivity index, ratio of MIC for against KPC-2 producing Klebsiella pneumoniae isolate 209735 to MIC for against KPC-2 producing Klebsiella pneumoniae isolate 209735 in presence of BPL
Pseudomonas aeruginosa [26] = assay: Antibacterial activity against IMP-4 producing Pseudomonas aeruginosa isolate 209471 after 18 hrs in presence of BPL by CLSI broth microdilution method; details: isolate 209471, 18 h; how it was run: as §1
Klebsiella pneumoniae [27] = assay: Selectivity index, ratio of MIC for against KPC-2 producing Klebsiella pneumoniae isolate 212229 to MIC for against KPC-2 producing Klebsiella pneumoniae isolate 212229 in presence of BPL
Klebsiella pneumoniae [28] = assay: Antibacterial activity against KPC-2 producing Klebsiella pneumoniae isolate 209632 after 18 hrs by CLSI broth microdilution method; details: isolate 209632, 18 h
Pseudomonas aeruginosa [29] = assay: Antibacterial activity against IMP-4 producing Pseudomonas aeruginosa isolate 209471 after 18 hrs by CLSI broth microdilution method; details: isolate 209471, 18 h
Klebsiella pneumoniae [30] = assay: Antibacterial activity against KPC-2 producing Klebsiella pneumoniae isolate 209735 after 18 hrs by CLSI broth microdilution method; details: isolate 209735, 18 h
Pseudomonas aeruginosa [31] = assay: Antibacterial activity against IMP-4 producing Pseudomonas aeruginosa isolate 209321 after 18 hrs by CLSI broth microdilution method; details: isolate 209321, 18 h
Escherichia coli [32] = assay: Antibacterial activity against extended-spectrum beta-lactamase producing Escherichia coli isolate 106342 after 18 hrs in presence of BPL by CLSI broth microdilution method; details: isolate 106342, 18 h; how it was run: as §1
Klebsiella pneumoniae [33] = assay: Selectivity index, ratio of MIC for against KPC-2 producing Klebsiella pneumoniae isolate 212232 to MIC for against KPC-2 producing Klebsiella pneumoniae isolate 212232 in presence of BPL
Escherichia coli [34] = assay: Selectivity index, ratio of MIC for against extended-spectrum beta-lactamase producing Escherichia coli isolate 106342 to MIC for extended-spectrum beta-lactamase producing Escherichia coli isolate 106342 in presence of BPL
Escherichia coli [35] = assay: Antibacterial activity against extended-spectrum beta-lactamase producing Escherichia coli isolate 208687 after 18 hrs in presence of BPL by CLSI broth microdilution method; details: isolate 208687, 18 h; how it was run: as §1
Pseudomonas aeruginosa [36] = assay: Antibacterial activity against IMP-4 producing Pseudomonas aeruginosa isolate 207272 after 18 hrs by CLSI broth microdilution method; details: isolate 207272, 18 h
Escherichia coli [37] = assay: Selectivity index, ratio of MIC for against extended-spectrum beta-lactamase producing Escherichia coli isolate 209285 to MIC for extended-spectrum beta-lactamase producing Escherichia coli isolate 209285 in presence of BPL
Pseudomonas aeruginosa [38] = assay: Selectivity index, ratio of MIC for against IMP-4 producing Pseudomonas aeruginosa isolate 208247 to MIC for against IMP-4 producing Pseudomonas aeruginosa isolate 208247 in presence of BPL
Pseudomonas aeruginosa [39] = assay: Selectivity index, ratio of MIC for against IMP-4 producing Pseudomonas aeruginosa isolate 212886 to MIC for against IMP-4 producing Pseudomonas aeruginosa isolate 212886 in presence of BPL
Klebsiella pneumoniae [40] = assay: Selectivity index, ratio of MIC for against KPC-2 producing Klebsiella pneumoniae isolate 212423 to MIC for against KPC-2 producing Klebsiella pneumoniae isolate 212423 in presence of BPL
Escherichia coli [41] = assay: Selectivity index, ratio of MIC for against extended-spectrum beta-lactamase producing Escherichia coli isolate 212648 to MIC for extended-spectrum beta-lactamase producing Escherichia coli isolate 212648 in presence of BPL
Klebsiella pneumoniae [42] = assay: Antibacterial activity against KPC-2 producing Klebsiella pneumoniae isolate 212229 after 18 hrs in presence of BPL by CLSI broth microdilution method; details: isolate 212229, 18 h; how it was run: as §1
Escherichia coli [43] = assay: Antibacterial activity against extended-spectrum beta-lactamase producing Escherichia coli isolate 106342 after 18 hrs by CLSI broth microdilution method; details: isolate 106342, 18 h
Escherichia coli [44] = assay: Selectivity index, ratio of MIC for against Escherichia coli isolate 210737 to MIC for Escherichia coli isolate 210737 in presence of BPL
Escherichia coli [45] = assay: Antibacterial activity against Escherichia coli isolate 210737 after 18 hrs in presence of BPL by CLSI broth microdilution method; details: isolate 210737, 18 h; how it was run: as §1

CC(C)C(O/N=C(\C(=O)N[C@@H]1C(=O)N(S(=O)(=O)O)[C@@H]1CN1CCNC1=O)c1csc(N)n1)c1cc(=O)c(O)cn1O (stereo not given in full)
MIC (Klebsiella pneumoniae [1]): 4 µg/mL
MIC (Pseudomonas aeruginosa [2]): 64 µg/mL
MIC (Klebsiella pneumoniae [3]): 0.25 µg/mL
MIC (Pseudomonas aeruginosa [4]): 32 µg/mL
MIC (Klebsiella pneumoniae [5]): 1 µg/mL (≈ 1.63 µM)
MIC (Escherichia coli [6]): 2 µg/mL
MIC (Escherichia coli [7]): 1 µg/mL (≈ 1.63 µM)
MIC (Pseudomonas aeruginosa [8]): 64 µg/mL (≈ 104 µM)
MIC (Klebsiella pneumoniae [9]): 0.5 µg/mL (≈ 0.814 µM)
MIC (Escherichia coli [10]): 0.25 µg/mL
MIC (Pseudomonas aeruginosa [11]): 32 µg/mL (≈ 52.1 µM)
MIC (Klebsiella pneumoniae [12]): 0.125 µg/mL
MIC (Escherichia coli [13]): 1 µg/mL (≈ 1.63 µM)
MIC (Pseudomonas aeruginosa [14]): 32 µg/mL
Selectivity Index (Pseudomonas aeruginosa [15]): 1
MIC (Klebsiella pneumoniae [16]): 0.25 µg/mL (≈ 0.407 µM)
Selectivity Index (Pseudomonas aeruginosa [17]): 1
MIC (Escherichia coli [18]): 0.5 µg/mL (≈ 0.814 µM)
Selectivity Index (Pseudomonas aeruginosa [19]): 1
Selectivity Index (Escherichia coli [20]): 2
MIC (Klebsiella pneumoniae [21]): 4 µg/mL
MIC (Pseudomonas aeruginosa [22]): 32 µg/mL
MIC (Escherichia coli [23]): 2 µg/mL (≈ 3.25 µM)
Selectivity Index (Klebsiella pneumoniae [24]): 1
Selectivity Index (Klebsiella pneumoniae [25]): 4
MIC (Pseudomonas aeruginosa [26]): 32 µg/mL
Selectivity Index (Klebsiella pneumoniae [27]): 2
MIC (Klebsiella pneumoniae [28]): 4 µg/mL (≈ 6.51 µM)
MIC (Pseudomonas aeruginosa [29]): 32 µg/mL (≈ 52.1 µM)
MIC (Klebsiella pneumoniae [30]): 16 µg/mL (≈ 26 µM)
MIC (Pseudomonas aeruginosa [31]): 32 µg/mL (≈ 52.1 µM)
MIC (Escherichia coli [32]): 1 µg/mL
Selectivity Index (Klebsiella pneumoniae [33]): 4
Selectivity Index (Escherichia coli [34]): 1
MIC (Escherichia coli [35]): 0.5 µg/mL
MIC (Pseudomonas aeruginosa [36]): 32 µg/mL (≈ 52.1 µM)
Selectivity Index (Escherichia coli [37]): 4
Selectivity Index (Pseudomonas aeruginosa [38]): 1
Selectivity Index (Pseudomonas aeruginosa [39]): 1
Selectivity Index (Klebsiella pneumoniae [40]): 4
Selectivity Index (Escherichia coli [41]): 1
MIC (Klebsiella pneumoniae [42]): 0.125 µg/mL
MIC (Escherichia coli [43]): 1 µg/mL (≈ 1.63 µM)
Selectivity Index (Escherichia coli [44]): 2
MIC (Escherichia coli [45]): 0.25 µg/mL
